# Source: PubChem (several laboratories)
# PAFAH1B3 inh: inhibitors of human PAFAH1B3; Q15102; recombinant PAFAH1B3, FP-rhodamine probe, fluorescence polarization; inhibition, % at 3.39 µM; hit rate 0.28% among 340,000;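 active = inhibition above the screen-wide average of all tested compounds plus 3 SD, cut at about 25% in these data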;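 note: 0% = enzyme with DMSO only and 100% = wells lacking PAFAH1B3 protein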
# NR3A LBD binder: modulators (binders) of human NR3A ligand-binding domain. NR3A LBD differential scanning fluorimetry, Tm shift; 0% = protein alone, 100% = glycine-bound protein. AID 1259313. Tm shift relative to glycine control, % at 25 µM. hit rate 2.5% among 340,000;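 active = melting temperature shift of at least 10% of the positive control shift, at one fixed dose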
# PAFAH2 FP inh: PAFAH2 (human) inhibition; inhibition, % at 3.39 µM; Q99487; recombinant PAFAH2, FP-rhodamine activity probe, fluorescence polarization; hit rate 0.99% among 340,000;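 active = inhibition above the mean over all tested compounds plus 3 SD, cut at about 30% in these data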;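 note: inhibitors block probe labeling of enzyme so polarization drops; 0% = enzyme with DMSO and 100% = wells lacking PAFAH2 protein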
# UCH37 DUB inh: inhibitors of human deubiquitinating enzyme UCH37; Q9Y5K5; purified proteasome/UCH37, Ub-AMC cleavage fluorescence; inhibition, % (concentration not given with the values); hit rate 0.33% among 330,000;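 active = mean inhibition over replicate wells above about 20%, limit read from the data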;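 note: 0% = compound-free wells with enzyme and 100% = wells lacking proteasome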
# Target sequence (Q9Y5K5 whole entry, looked up): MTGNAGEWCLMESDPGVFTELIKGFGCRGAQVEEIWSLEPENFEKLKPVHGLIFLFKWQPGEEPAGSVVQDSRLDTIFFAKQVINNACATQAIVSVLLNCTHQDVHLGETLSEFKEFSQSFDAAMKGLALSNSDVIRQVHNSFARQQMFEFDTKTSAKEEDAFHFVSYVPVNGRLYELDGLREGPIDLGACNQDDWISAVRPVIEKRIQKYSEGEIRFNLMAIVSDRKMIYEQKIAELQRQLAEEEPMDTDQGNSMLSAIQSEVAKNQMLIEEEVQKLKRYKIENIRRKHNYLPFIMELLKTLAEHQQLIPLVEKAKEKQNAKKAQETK
#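 Material: human UCH37 enzyme supplied as purified proteasome complex / Amount: 0.15 nM proteasome as dispensed / Buffer or medium: pH 7.4 Tris-HCl (50 mM) with ovalbumin, ATP-MgCl2, DTT / Times: preincubation 30 min, reaction 25 min, room temperature / Technique: AMC fluorescence from Ub-AMC cleavage, excitation 355 nm, emission 460 nm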
# PAFAH1B2 inh: PAFAH1B2 (human) inhibition | inhibition, % at 3.39 µM | P68402 | AID 492953 | recombinant PAFAH1B2, FP-rhodamine activity probe, fluorescence polarization | hit rate 1.2% among 340,000;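 active = inhibition above the mean of all tested compounds plus 3 SD, cut at about 24% in these data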;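 note: 0% = enzyme with DMSO and 100% = wells lacking PAFAH1B2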
# Target sequence (P68402 whole entry, looked up): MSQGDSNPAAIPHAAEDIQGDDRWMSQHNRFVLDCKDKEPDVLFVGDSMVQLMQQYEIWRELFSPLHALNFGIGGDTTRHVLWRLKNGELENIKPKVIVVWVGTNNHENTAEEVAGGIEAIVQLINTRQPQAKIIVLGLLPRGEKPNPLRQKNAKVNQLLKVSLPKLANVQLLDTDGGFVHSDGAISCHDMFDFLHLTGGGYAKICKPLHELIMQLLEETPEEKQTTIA
# pPAFAH FP inh: inhibitors of human plasma PAF acetylhydrolase (pPAFAH) | hit rate 1.5% among 330,000 | AID 463082 | recombinant pPAFAH, FP-rhodamine probe fluorescence polarization | inhibition, % at 3.39 µM;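 active = inhibition above the mean inhibition across the screen plus 3 SD, cut at about 25% in these data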;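 note: inhibitors block binding of the rhodamine activity-based probe so polarization drops; 0% = enzyme with DMSO and 100% = wells lacking pPAFAH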
# UCH37 confirm: UCH37 Ub-AMC cleavage inhibition, confirmed. Proteasome-bound UCH37, Ub-AMC cleavage fluorescence. inhibition, % at 20 µM. hit rate 27% among 480. shares compounds with UCH37 DUB inh;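 active = average inhibition over replicates above about 50%, so the earlier screening hit is confirmed, limit read from the data; inactive = the rest, counted as false positives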;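 note: based on cleavage rate fitted by regression over a 30 min kinetic read; 0% = proteasome plus Ub-AMC and 100% = Ub-AMC without proteasome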
# Numbers without * were called inactive; . = no result given. In the library only some 4.8% were active in any assay of this set; here they are far more common.
SMILES,PAFAH1B3 inh,NR3A LBD binder,PAFAH2 FP inh,UCH37 DUB inh,PAFAH1B2 inh,pPAFAH FP inh,UCH37 confirm
COc1cccc(C=c2sc(=C(C#N)C(=O)N3CCOCC3)n(-c3ccccc3)c2=O)c1,.,.,.,-21,.,.,.
COC(=O)/C(N=Nc1cccc(C(F)(F)F)c1)=C(\C)O,5,-1,0,43*,6,-2,16
CNC(=O)OCc1cccc(COC(=O)NC)n1,3,2,-4,35*,3,-4,21
COc1ccc(N2C(=O)/C(=C/c3cccnc3)NC2=S)cc1,1,1,0,.,-1,-10,.
O=C(CCN1C(=O)/C(=C/c2ccccc2Cl)SC1=S)NNC(=O)c1cccnc1,4,0,16,12,11,0,.
Cc1nnc(C)n1N=Cc1cccc([N+](=O)[O-])c1,.,.,.,3,.,.,.
CC(=O)c1coc2c1cc(O)c1ccccc12,2,2,-1,2,-2,2,.
O=C(CCN1C(=O)/C(=C/c2ccc(Cl)cc2)SC1=S)Nc1cccc(C(=O)O)c1,-4,-9,3,7,8,4,.
O=C(c1cccs1)N1CCN(S(=O)(=O)N2CCOCC2)CC1,8,-1,5,36*,4,7,24
CCCCCCNC(=O)C(=O)NCCc1ccc(Cl)cc1,7,0,-4,0,-2,-2,.
CC(=O)N1C(=O)/C(=C2\SC(=S)N(c3c(C)n(C)n(-c4ccccc4)c3=O)C2=O)c2ccccc21,-1,-5,5,25*,0,6,45
COc1cc(C=NN=C(N)c2nonc2N)ccc1O,.,.,.,11,.,.,.
CCOc1cc(C=NNC(=O)c2ccc(C)nc2)cc([N+](=O)[O-])c1O,.,.,.,27*,.,.,24
NC1=C(Br)C(=O)c2ccccc2C1=O,14,0,6,34*,5,0,50
CC1=C(c2ccccc2)[N+](=O)C2(CCCC2)N1[O-],-6,0,-6,3,0,0,.
Cc1cccc(C)c1NC(=O)COC(=O)c1ccc([N+](=O)[O-])o1,3,-4,5,29*,11,5,11
Cc1ccccc1NC1=C/C(=N\S(=O)(=O)c2cccs2)c2ccccc2C1=O,64*,-4,40*,78*,25*,21,3
CC1(C)Cc2ccccc2C(c2cc3ccccc3oc2=O)=N1,11,0,-5,36*,6,7,-4
O=C(O)c1ccc(NC2=CC(=NS(=O)(=O)c3ccccc3)c3ccccc3C2=O)cc1,.,.,.,95*,.,.,98*
CC(O)(CS(=O)(=O)Cc1ccccc1)c1ccccc1 (centres undefined),10,0,8,6,6,7,.
O=C(NN=Cc1cc2c(cc1Cl)OCO2)c1ccccn1,.,.,.,-8,.,.,.
C=CCN1C(=O)CSC1=NS(=O)(=O)c1ccc(Cl)cc1,.,.,.,4,.,.,.
CCC(=O)N(CC)C1=C(O)c2ccccc2C(=O)C1=O,11,-1,0,37*,7,2,9
O=C(NN=Cc1cc(Br)c(O)c([N+](=O)[O-])c1)C(O)(c1ccccc1)c1ccccc1,.,.,.,19,.,.,.
Oc1ccc2ccccc2c1C=NNc1ccccc1,.,.,.,-11,.,.,.
SMILES,PAFAH1B3 inh,NR3A LBD binder,PAFAH2 FP inh,UCH37 DUB inh,PAFAH1B2 inh,pPAFAH FP inh,UCH37 confirm
CCOc1c(O)ccc(/C=C2\SC(=S)NC2=O)c1[N+](=O)[O-],25,6,7,59*,9,9,63*
O=C1NC(=O)C(=Cc2ccccc2[N+](=O)[O-])S1,20,-1,5,86*,6,.,99*
CCOc1ccc(C=NNc2ccc(S(=O)(=O)Nc3ccccc3C(=O)O)cc2[N+](=O)[O-])cc1OC,13,15*,29,44*,11,25*,75*
CC(=O)NC(=O)Nc1sc(=S)n(C)c1C,7,-1,-11,9,2,-7,.
CCOC(=O)C1=C(C)N=c2sc(=Cc3cccc([N+](=O)[O-])c3O)c(=O)n2C1c1ccc(OC)cc1OC (centres undefined),.,.,.,10,.,.,.
CCOC(=O)c1c(-c2ccc(-c3ccccc3)cc2)csc1NC(=O)CNCCN(C)C,14,.,0,25*,8,2,84*
CC(C)c1ccc(S(=O)(=O)N=C2C=C(Sc3ncn[nH]3)C(=O)c3ccccc32)cc1,.,.,.,67*,.,.,62*
CC1(C)OC(c2ccccc2)=C/C(=C/C=Nc2ccccc2)O1,-7,-2,-7,48*,0,3,-18
CCOC(=O)/C(C#N)=C\C=C1C=CN(C)C=C1,1,-3,1,.,-5,3,33
O=C1C(Nc2cccc(O)c2)=C(N2CCCCC2)C(=O)c2ccccc21,66*,-1,60*,31*,25*,17,35
O=[N+]([O-])c1ccc(N=Nc2ccc(O)cc2O)cc1,6,0,8,25*,-2,4,46
COc1cccc(NC2=C(Cl)C(=O)OC2OC(=O)c2ccco2)c1 (centres undefined),1,-1,3,37*,3,1,5
CC(SCc1ccccc1)C(=O)NN=Cc1ccc2c(c1)OCO2 (centres undefined),.,.,.,1,.,.,.
CCOc1ccc(C2/C(=C(\O)c3cccc(OC)c3)C(=O)C(=O)N2c2cc(C)on2)cc1OC (centres undefined),0,0,0,49*,1,6,26
CCN(CC)CCCNC1=C(Cl)C(=O)c2ccccc2C1=O,19,0,-4,27*,3,4,39
Cn1c(SC(C(=O)Nc2ccc(F)cc2)c2ccccc2)nc2ccccc21 (centres undefined),4,3,-14,45*,-4,-3,-5
CCS/C(N)=N/N=Cc1cc(C)ccc1O,.,.,.,0,.,.,.
CC(=O)Nc1cccc(-c2nc3ccc(NC(C)=O)cc3[nH]2)c1,3,-6,1,-64,-8,1,.
O=C1c2ccccc2-c2nc3ccccc3nc21,0,0,8,45*,-1,12,23
CCOC(=O)/C(=C/C=C1\Sc2ccccc2N1CC)C(C)=O,-2,0,2,30*,0,2,32
Cn1cnc([N+](=O)[O-])c1Nc1ccc(O)cc1,8,2,-2,52*,-2,4,0
O=C(OCc1nnc(-c2ccccc2)o1)c1ccc([N+](=O)[O-])s1,31*,0,31*,80*,24,14,44
Cc1ccccc1NC(=O)NC1CCCCCCC1,-3,-2,-5,1,1,22,.
O=c1[nH][nH]c(-c2ccccc2)c1C=Nc1ccccc1,2,-1,-8,11,-4,4,.
O=C1NN(c2cccc(Br)c2)C(=O)/C1=C/c1ccc(-c2cc([N+](=O)[O-])ccc2O)o1,31*,13*,47*,31*,17,28*,67*
COc1ccc2[nH]c(C(=O)NN=Cc3ccc(OC)c(O)c3)cc2c1,.,.,.,-19,.,.,.
O=C1C=C(NCc2ccccc2)c2ccccc2C1=O,60*,2,53*,53*,27*,.,12
